Only some compounds are listed: those with a hit (about 3.8% of all), similar ones and a draw of the others.
KCNQ1 inh – inhibitors of human KCNQ1 potassium channel; 1.3% of 310,000 active; AID 2642; B-score at 10 µM; CHO-K1 KCNQ1, FluxOR thallium flux fluorescence; hits give high values; P51787;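 active = compounds whose thallium flux B-score, printed positive for inhibition, exceeds three library SD while starting fluorescence stays within three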;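 also: channel opened by potassium depolarization with thallium stimulus after 20 min compound exposure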
KCNK3 block – human KCNK3 channel inhibition, primary screen; O14649; CHO-KCNK3 thallium flux, FluxOR fluorescence; hits give low values; B-score at 10 µM; 0.84% of 340,000 active;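 active = B-score under library mean minus 4 SD, starting fluorescence ratio at most library mean plus 5 SD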;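 also: more negative B-score means stronger inhibition of thallium flux through KCNK3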
KCNQ1 pot – potentiators or activators of human KCNQ1 potassium channel. P51787. CHO-K1 KCNQ1, thallium flux FluxOR fluorescence; hits give high values. B-score at 10 µM. 0.35% of 310,000 active. AID 2648;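 active = fluorescence ratio B-score, a plate-corrected score, at least three library SD, with initial intensity B-score within 5 SD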
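Assay system: CHO-K1 cells stably expressing KCNQ1; Medium: assay buffer with matched DMSO; Also added: K+/Tl+ depolarizing stimulus; Dosing: single dose; Timing: dye 90 min, compound 20 min, room temperature; Measured by: kinetic FluxOR thallium fluorescence, 10-s 1-Hz baseline, 110-s post-stimulus read; Read-out: peak-minus-minimum fluorescence over initial fluorescence, negative-control normalized, B-scored.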
hERG protect – hERG (human) protection from proarrhythmic block; activation (rescue from dofetilide block), less the hit threshold, % at 10 µM; AID 1511; CHO-hERG, FluxOR thallium flux, dofetilide IC70 present; Q12809; 0.51% of 310,000 active;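 active = activation above the mean of controls blocked by dofetilide plus 5 SD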;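 also: thallium influx through hERG after potassium depolarization seen as dye fluorescence rise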
KCNK9 block – inhibitors of human KCNK9 two-pore domain potassium channel | AID 488922 | Q9NPC2 | B-score at 10 µM | HEK293 KCNK9, FluxOR thallium flux fluorescence; hits give low values | 1.2% of 310,000 active;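 active = ratio B-score over 3 SD below the library mean, with starting fluorescence within 5 SD of its mean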;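 also: negative B-score means less thallium flux so channel inhibition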
Kir21 inh – blocks the mouse Kir2.1 inward-rectifier potassium channel. P35561. HEK293-Kir2.1, FluxOR thallium flux fluorescence; hits give low values. B-score at 10 µM. 0.85% of 310,000 active. AID 1672;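 active = fluorescence ratio B-score at or below minus 3 SD of library scores, with starting-brightness B-score within 2 SD, cut at about -4.2 in these data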;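 also: channel flux triggered by added potassium and thallium sulfate stimulus; B-score of peak minus minimum fluorescence over baseline after thallium stimulus; more negative B-score means stronger Kir2.1 block with less thallium influx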
Target sequence (P35561 whole entry, looked up): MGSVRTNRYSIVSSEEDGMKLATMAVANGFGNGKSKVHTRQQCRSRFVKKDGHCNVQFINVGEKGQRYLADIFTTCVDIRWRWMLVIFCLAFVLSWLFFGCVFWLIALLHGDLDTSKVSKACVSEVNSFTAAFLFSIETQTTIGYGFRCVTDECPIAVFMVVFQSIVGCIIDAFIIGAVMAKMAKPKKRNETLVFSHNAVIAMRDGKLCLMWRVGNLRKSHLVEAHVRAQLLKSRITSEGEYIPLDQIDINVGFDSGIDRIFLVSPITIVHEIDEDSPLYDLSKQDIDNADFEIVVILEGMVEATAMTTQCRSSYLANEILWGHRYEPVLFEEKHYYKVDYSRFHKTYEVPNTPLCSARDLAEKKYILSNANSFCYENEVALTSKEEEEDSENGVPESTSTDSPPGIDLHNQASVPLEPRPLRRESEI
KCNK9 inh conf – confirmation of human KCNK9 potassium channel inhibitors. inhibition, % at 10 µM. 43% of 4,900 active. HEK293 KCNK9 cells, FluxOR thallium flux fluorescence. AID 492992. shares compounds with KCNK9 block;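 active = thallium signal inhibited by more than 5 SD of the compound-free buffer control wells, on both duplicate plates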
Kir2-1 spec – mouse Kir2.1 off-target activity of KCNK9 modulators; 4% of 4,900 active; Kir2.1 cells, FluxOR thallium flux fluorescence; AID 492993; inhibition, % at 10 µM; shares compounds with KCNK9 block;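 active = thallium signal drop more than 5 SD beyond the mean of the no-compound control wells, seen in both duplicate plates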;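 also: signal is fluorescence rise after thallium addition divided by baseline fluorescence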
HEK293 Tl ctr – non-induced cell nonspecific activity of KCNK9 modulators; shares compounds with KCNK9 block; non-induced KCNK9-HEK293, FluxOR thallium flux; inhibition, % at 10 µM; 40% of 4,900 active; AID 492997;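 active = thallium signal drop beyond 5 SD of the untreated control mean, on both duplicate plates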
A number is an active result.

Screening Cc1cc(Br)ccc1NC(=O)CNC(=O)CNc1cccc([N+](=O)[O-])c1 returned KCNK3 block inactive.
For COc1ccc(/C=C/C(O)=C2/C(=O)N(C)C3(C)CC2c2ccccc2O3)cc1 (configuration not stated) the results were KCNQ1 inh inactive, KCNK3 block inactive, KCNQ1 pot inactive, hERG protect inactive, KCNK9 block -10.3, Kir21 inh inactive, KCNK9 inh conf 41.0%, Kir2-1 spec inactive and HEK293 Tl ctr 30.0%.
O=C(NC(=S)N1CCN(C/C=C/c2ccccc2)CC1)c1ccco1 was read as KCNQ1 inh inactive, KCNK3 block inactive, KCNQ1 pot inactive, hERG protect inactive, KCNK9 block inactive and Kir21 inh inactive.
For COc1ccc(NC(=O)CSc2nnc(-c3cnccn3)n2C)cc1OC the results were KCNQ1 inh inactive, KCNK3 block inactive, KCNQ1 pot inactive, hERG protect inactive, KCNK9 block inactive and Kir21 inh inactive.
O=C(Nc1ccccc1)OC1CCCCc2cccnc21 (configuration not stated) was read as KCNQ1 inh inactive, KCNK3 block inactive, KCNQ1 pot inactive, hERG protect inactive, KCNK9 block inactive, Kir21 inh inactive, KCNK9 inh conf inactive, Kir2-1 spec inactive and HEK293 Tl ctr 28.5%.
COc1cc(C(=O)NC(=S)Nc2ccccc2N2CCCC2)cc(OC)c1OC was read as KCNQ1 inh inactive, KCNK3 block inactive, KCNQ1 pot inactive, hERG protect inactive, KCNK9 block inactive, Kir21 inh inactive, KCNK9 inh conf inactive, Kir2-1 spec inactive and HEK293 Tl ctr inactive.
Screening COc1ccccc1N1CCN(C(=O)CSc2nc3ccccc3nc2N2CCC(C)CC2)CC1 returned KCNQ1 inh inactive, KCNK3 block inactive, KCNQ1 pot inactive, hERG protect inactive, KCNK9 block inactive, Kir21 inh inactive, KCNK9 inh conf inactive, Kir2-1 spec inactive and HEK293 Tl ctr inactive.
Screening Oc1ccc(CN2CCCCC2)c2cccnc12 returned KCNQ1 inh inactive, KCNK3 block inactive, KCNQ1 pot inactive, hERG protect inactive, KCNK9 block inactive and Kir21 inh inactive.
`COc1ccc(-c2noc(CCC(=O)N3CCN(c4ccccc4)CC3)n2)cc1` gave KCNK3 block inactive.
`CC1CN(C(=O)N2c3ccccc3Sc3ccccc32)C(C)CC1=O` (configuration not stated) gave KCNQ1 inh inactive, KCNK3 block inactive, KCNQ1 pot inactive, hERG protect 5.3, KCNK9 block -8.1, Kir21 inh inactive, KCNK9 inh conf 30%, Kir2-1 spec inactive and HEK293 Tl ctr 29%.
Screening Cc1ccc(/C=C/C(O)=C2/C(=O)N(C)C3(C)CC2c2ccccc2O3)cc1 (configuration not stated) returned KCNQ1 inh inactive, KCNK3 block inactive, KCNQ1 pot inactive, hERG protect inactive, KCNK9 block -8.33, Kir21 inh inactive, KCNK9 inh conf 51.5%, Kir2-1 spec inactive and HEK293 Tl ctr 42.5%.
`O=C(Nc1cccnc1)Nc1cc(Cl)cc(Cl)c1` gave KCNQ1 inh inactive, KCNK3 block inactive, KCNQ1 pot inactive, hERG protect inactive, KCNK9 block inactive and Kir21 inh inactive.
For COc1cccc(/C=N/Nc2nc(Nc3ccccc3)nc(-n3nc(C)cc3C)n2)c1O the results were KCNQ1 inh inactive, KCNK3 block inactive, KCNQ1 pot inactive, hERG protect inactive, KCNK9 block -10, Kir21 inh inactive, KCNK9 inh conf 43%, Kir2-1 spec inactive and HEK293 Tl ctr 24%.
Cc1cccc(N2CCN(C(=O)CCC(=O)N3CC(C)Oc4ccccc43)CC2)c1C (configuration not stated) was read as KCNQ1 inh inactive, KCNK3 block inactive, KCNQ1 pot inactive, hERG protect inactive, KCNK9 block inactive, Kir21 inh inactive, KCNK9 inh conf inactive, Kir2-1 spec inactive and HEK293 Tl ctr inactive.
